Assay results collected from several papers.
Compare with care: the assays were run in different laboratories.
Target: Protein kinase C epsilon type (PRKCE, Homo sapiens, UniProt Q02156)

SMILES	effect on	mode	method	concentration	quantity	value
Cc1ccc(C(=O)Nc2ccc(CN3CCN(C)CC3)c(C(F)(F)F)c2)cc1C#Cc1cnc2cccnn12	enzyme activity	–	–	23.5 nM	remaining activity	77%
COc1ccc(COc2ccc(Cc3cnc(N)nc3N)cc2OC)cc1	cell-free assay	–	–	0.5 µM	remaining signal	95.7%
Cn1cncc1C1=CN(c2ncnc3[nH]cnc23)CCS1	enzyme activity	inhibitor	radiometric	50 nM	inhibition	25.8%
Cc1cnc(NC2CCOCC2)nc1-n1cnc(C(=O)NC(CN)c2cc(F)cc(Cl)c2)c1 (centres unmarked)	enzyme activity	inhibitor	radiometric	1 µM	remaining activity	91%
CC/C(=N\NC(=O)NCc1cccc(O)c1)c1ccc(O)c(C)c1O	enzyme activity	inhibitor	–	0.1 µM	inhibition	19.6%
O=C(Nc1cccnn1)N1CC(C/C=C/c2cncc(Oc3ccc(C(F)(F)F)cn3)n2)C1	cell-free assay	–	competition with immobilised ligand	1 µM	remaining binding	100%
CC(C)(C)c1nc(-c2cccc(NS(=O)(=O)c3c(F)cccc3F)c2F)c(-c2ccnc(N)n2)s1	enzyme activity	inhibitor	radiometric	1 µM	remaining activity	132%
Cc1nc(N2CC[C@@H](O)C2)ncc1-c1cc(C(F)(F)F)cc2[nH]ncc12	cell-free assay	–	competition with immobilised ligand	1 µM	remaining binding	88%
CN(C)C[C@H]1CCn2c(c(C3=C(c4cn(C)c5ccccc45)C(=O)NC3=O)c3ccccc32)C1	cell-free assay	–	–	0.5 µM	remaining signal	2.73%
CS(=O)(=O)Nc1cccc(-c2csc(NC(=O)CSc3nc4nccnc4c(=O)n3CCc3ccccc3)n2)c1	enzyme activity	inhibitor	–	10 µM	inhibition	-9%
C=CC(=O)Nc1cc(Nc2nccc(Nc3cc(Cl)c(F)cc3C(C)(C)O)n2)c(OC)cc1N1CC[C@@H](N(C)C)C1	enzyme activity	inhibitor	–	1 µM	inhibition	2%
O=C(Nc1cccnn1)N1CCC(=Cc2cccc(Oc3ccc(C(F)(F)F)cn3)c2)CC1	cell-free assay	–	competition with immobilised ligand	1 µM	remaining binding	82%
Cc1ccc(Nc2nccc(N(C)c3ccc4c(C)n(C)nc4c3)n2)cc1S(N)(=O)=O	enzyme activity	inhibitor	–	10 µM	inhibition	12%
O=C(O)c1cc(-c2ccc(C3CCNCC3)cc2)c2ccc(-c3ccc(C(F)(F)F)cc3)cc2c1	cell-free assay	–	competition with immobilised ligand	1 µM	remaining binding	100%
Nc1ncnc2occ(-c3ccc(NC(=O)Nc4cc(C(F)(F)F)ccc4F)cc3)c12	cell-free assay	–	–	20 µM	remaining signal	50%
Cc1ccc(NC(=O)c2ccc(C)c(C(F)(F)F)c2)cc1C#Cc1nn(C2CCC(O)CC2)c2ncnc(N)c12 (centres unmarked)	cell-free assay	–	–	10 µM	remaining signal	117%
COc1ccc2c(c1)O[C@H](c1ccc(OC)c(OC)c1)C[C@@H]2NC(=O)C1(c2ccc3c(c2)OC(F)(F)O3)CC1	cell-free assay	–	competition with immobilised ligand	1 µM	remaining binding	90%
